Experimental data of several laboratories.
Protocols differ between the studies behind these lines.
glgA: glgA (Escherichia coli, UniProt P0A6U8)
CASP7: Caspase-7 (CASP7, Homo sapiens, UniProt P55210)

`OC[C@H]1NC[C@@H](O)[C@@H]1O` has an activity vs control of 72% (glgA; enzyme activity, inhibitor; 500 µM).
`CN(C)C(=O)COC(=O)Cc1ccc(OC(=O)c2ccc(NC(=N)N)cc2)cc1` gave an inhibition of 0% (CASP7; enzyme activity, inhibitor; 10 µM).
For `Nc1ncc(-c2nc(N3CCOCC3)nc(N3CCOCC3)n2)c(C(F)F)n1`, the remaining signal was 115% (5-hydroxytryptamine receptor 1B (Htr1b, Rattus norvegicus, UniProt P28564); cell-free assay, radioligand; 10 µM).
For `C=CC(=O)N1CCC[C@@H](n2nc(-c3ccc(Oc4ccccc4)cc3)c3c(N)ncnc32)C1`, the remaining signal was 195% (Dual specificity tyrosine-phosphorylation-regulated kinase 1B (DYRK1B, Homo sapiens, UniProt Q9Y463); cell-free assay; 0.1 µM).
`C#Cc1n[nH]c2c(-c3cn(C(C)c4ccccn4)c(=O)[nH]c3=O)cc(F)cc12` (stereo not shown) gave an inhibition of 14.7% (Phosphatidylinositol 4,5-bisphosphate 3-kinase catalytic subunit gamma isoform (PIK3CG, Homo sapiens, UniProt P48736); enzyme activity, inhibitor; 1 µM).
With `CC(=O)N[C@@H](CC(=O)O)C(=O)N[C@@H](CC(N)=O)C(=O)N[C@@H](CC(C)C)C(=O)N[C@H](C=O)CC(=O)O` the inhibition was 43% (CASP7; enzyme activity, inhibitor; 50 nM).
For `Cc1nn(C)cc1-c1nc2c(N3CCN(Cc4ccc(Cl)cc4)CC3)c(Cl)cnc2[nH]1`, the remaining binding was 87% (Dual specificity testis-specific protein kinase 1 (TESK1, Homo sapiens, UniProt Q15569); binding, competition with immobilised ligand; 1 µM).
`COc1ncccc1-c1cnn2ccc(N3CCN(C(=O)OC(C)C)CC3)nc12` gave a remaining binding of 86% (Mitogen-activated protein kinase kinase kinase 15 (MAP3K15, Homo sapiens, UniProt Q6ZN16); binding, competition with immobilised ligand; 1 µM).
`N=C(N)c1ccc2cc(OC(=O)c3ccc(N=C(N)N)cc3)ccc2c1` has an inhibition of 6% (Ubiquitin carboxyl-terminal hydrolase isozyme L3 (UCHL3, Homo sapiens, UniProt P15374); enzyme activity, inhibitor; 10 µM).
`O=C(Nc1cccnn1)N1CCN([C@@H]2CCOc3cc(C(F)(F)F)ccc32)CC1` gave an inhibition of 45% (Alpha-2B adrenergic receptor (ADRA2B, Homo sapiens, UniProt P18089); ligand displacement; 20 µM).
`CSCC[C@H](NC(=O)[C@@H](NC(=O)[C@@H](N)Cc1ccc(O)cc1)C(C)C)C(=O)NCC(=O)N[C@@H](Cc1c[nH]cn1)C(=O)O` has an Emax of 60% (Melanocyte-stimulating hormone receptor (Mc1r, Mus musculus, UniProt Q01727); cAMP, agonist; HEK293).
`CCN(CC)CCCC[C@H](NC(=O)[C@H](CC(C)C)NC(=O)[C@H](C)NC(=O)[C@H](Cc1ccccc1)NC(=O)c1ccc(C(C)(C)C)cc1)C(=O)N[C@@H](CO)C(=O)OC` has a ΔTm of 0.35 °C (CREB-binding protein (CREBBP, Homo sapiens, UniProt Q92793); thermal stability, DSF; 25 µM).
`Nc1ncnc2c1ncn2[C@@H]1O[C@H](COP(=O)(O)OP(=O)(O)O[C@H]2O[C@H](CO)[C@@H](O)[C@H](O)[C@H]2O)[C@@H](O)[C@H]1O` gave a Km of 420 µM (glgA; enzyme activity, substrate).
